Activity calls are given as the source filed them. The rule behind the calls is not given here.
Key:
Vaccinia virus [1] = experiment: Antiviral activity against Vaccinia virus WR infected in African green monkey BSC1 cells after overnight incubation by crystal violet staining-based plaque reduction assay; format: functional, organism-based; settings: Orthopoxvirus vaccinia, BSC-1
BSC-1 [2] = experiment: (§1) Cytotoxicity against African green monkey BSC1 cells after 20 hrs by lactate dehydrogenase assay; format: cell-based; settings: chlorocebus aethiops, bsc-1, 20 h
Procedure, shortened: (§2)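 Cytotoxicity in BSC-1 cells was measured by LDH release, with Neutral Red also used. Assays were run in triplicate and repeated at least twice. CC50 was obtained from a variable-slope four-parameter nonlinear regression fit. Values ≥100 μM were called not active.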

[3] = Selectivity index, ratio of CC50 for African green monkey BSC1 cells to IC50 for Vaccinia virus WR; format: functional, BSC-1
BSC-1 [4] = experiment: Inhibition of 1 MOI of Vaccinia virus WR DNA polymerase processivity factor A20NT100-D4 complex infected in African green monkey BSC1 cells assessed as decrease in E3 protein level at 1 uM after 8 hrs by Western blotting analysis; format: cell-based
BSC-1 [5] = experiment: Inhibition of 1 MOI of Vaccinia virus WR DNA polymerase processivity factor A20NT100-D4 complex infected in African green monkey BSC1 cells assessed as decrease in BrdU incorporation at 1 uM after 4 to 8 hrs by DAPI staining-based confocal microscopic analysis; format: cell-based
Vaccinia virus [6] = experiment: Antiviral activity against 5 MOI of Vaccinia virus WR infected in African green monkey BSC1 cells assessed as decrease in virus-induced cytopathicity at 1 uM after 8 hrs relative to vehicle-treated control; format: functional, organism-based; settings: Orthopoxvirus vaccinia, BSC-1
Vaccinia virus [7] = experiment: Antiviral activity against 5 MOI of Vaccinia virus WR infected in African green monkey BSC1 cells assessed as decrease in virus-induced cytopathicity at 1 uM after 8 hrs relative to cidofovir; format: functional, organism-based; settings: Orthopoxvirus vaccinia, BSC-1
BSC-1 [8] = experiment: Inhibition of 5 MOI of Vaccinia virus WR DNA polymerase processivity factor A20NT100-D4 complex coexpressing recombinant L1 protein infected in African green monkey BSC1 cells assessed as reduction in EGFP expression at 1 uM after 8 hrs by fluorescence microscopic analysis; format: cell-based
BSC-1 [9] = experiment: Inhibition of 1 MOI of Vaccinia virus WR DNA polymerase processivity factor A20NT100-D4 complex infected in African green monkey BSC1 cells assessed as decrease in A4 protein level after 12 hrs by Western blotting analysis; format: cell-based
[10] = as §1; format: cell-based, BSC-1; settings: chlorocebus aethiops, BSC-1 cells; procedure, shortened: as §2
BSC-1 [11] = experiment: Inhibition of 5 MOI of Vaccinia virus WR DNA polymerase processivity factor A20NT100-D4 complex coexpressing recombinant L1 protein infected in African green monkey BSC1 cells assessed as reduction in EGFP expression at 100 uM after 8 hrs by fluorescence microscopic analysis; format: cell-based

Structure (SMILES): O=C(O)c1[nH]c2ccccc2c1Sc1cc(Cl)cc(Cl)c1
- IC50 (Vaccinia virus [1]): 43 µM

Structure (SMILES): Cc1ccc2c(Sc3ccc(Br)cc3)c(C(=O)O)[nH]c2c1
- IC50 (Vaccinia virus [1]): ≥ 100 µM

Structure (SMILES): CCn1c(C(=O)OC)c(Sc2ccc(Cl)cc2)c2cc(C)ccc21
- IC50 (Vaccinia virus [1]): 39 µM

Structure (SMILES): Cc1ccc2c(Sc3ccc(Cl)c(Cl)c3)c(C(=O)O)[nH]c2c1
- IC50 (Vaccinia virus [1]): 34 µM

Structure (SMILES): CCOC(=O)c1[nH]c2ccc(C)cc2c1Sc1ccc(Cl)cc1
- IC50 (Vaccinia virus [1]): ≥ 100 µM

Structure (SMILES): Cc1ccc2[nH]c(C(=O)Oc3ccccc3)c(Sc3ccc(Cl)cc3)c2c1
- IC50 (Vaccinia virus [1]): ≥ 100 µM

Structure (SMILES): Cc1ccc(Sc2c(C(=O)O)[nH]c3cc(C)ccc23)cc1
- IC50 (Vaccinia virus [1]): ≥ 100 µM

Structure (SMILES): Cc1cccc2c(Sc3cc(Cl)c(Cl)cc3Cl)c(C(=O)O)[nH]c12
- IC50 (Vaccinia virus [1]): 21 µM

Structure (SMILES): COC(=O)c1ccc(Sc2c(C(=O)O)[nH]c3cccc(C)c23)cc1
- IC50 (Vaccinia virus [1]): ≥ 100 µM

Structure (SMILES): CCc1ccc2c(Sc3ccc(Cl)cc3)c(C(=O)O)[nH]c2c1
- IC50 (Vaccinia virus [1]): 36 µM

Structure (SMILES): Cc1ccc2c(Sc3cccc(Cl)c3)c(C(=O)O)[nH]c2c1
- IC50 (Vaccinia virus [1]): 51 µM

Structure (SMILES): COC(=O)c1[nH]c2cc(C)ccc2c1Sc1ccc(Cl)cc1
- IC50 (Vaccinia virus [1]): 19 µM

Structure (SMILES): O=C(O)c1[nH]c2ccccc2c1Sc1ccc(Cl)cc1
- IC50 (Vaccinia virus [1]): ≥ 100 µM

Structure (SMILES): O=C(O)c1[nH]c2cc(F)ccc2c1Sc1ccc(Cl)cc1
- IC50 (Vaccinia virus [1]): 40 µM

Structure (SMILES): Cc1ccc2c(Sc3ccc(C(F)(F)F)cc3)c(C(=O)O)[nH]c2c1
- IC50 (Vaccinia virus [1]): 33 µM

Structure (SMILES): Cc1ccc2c(Sc3cc(Cl)cc(Cl)c3)c(CC(N)=O)[nH]c2c1
- CC50 (BSC-1 [2]): 26 µM
- Ratio CC50/IC50 [3]: 570
- IC50 (Vaccinia virus [1]): 0.046 µM

Structure (SMILES): CCOC(=O)c1[nH]c2cccc(C)c2c1Sc1ccc(Cl)cc1
- IC50 (Vaccinia virus [1]): ≥ 100 µM

Structure (SMILES): Cc1cccc2[nH]c(C(=O)OC(C)C)c(Sc3ccc(Cl)cc3)c12
- IC50 (Vaccinia virus [1]): ≥ 100 µM

Structure (SMILES): Cc1cccc2[nH]c(C(=O)OCc3ccccc3)c(Sc3ccc(Cl)cc3)c12
- IC50 (Vaccinia virus [1]): ≥ 100 µM

Structure (SMILES): CCc1ccc2c(Sc3ccc(Cl)c(Cl)c3)c(C(=O)O)[nH]c2c1
- IC50 (Vaccinia virus [1]): 42 µM

Structure (SMILES): COc1ccc(Sc2c(C(=O)O)[nH]c3cccc(C)c23)cc1
- IC50 (Vaccinia virus [1]): ≥ 100 µM

Structure (SMILES): COC(=O)c1[nH]c2c(C)cccc2c1Sc1ccc(Cl)cc1
- IC50 (Vaccinia virus [1]): 23 µM

Structure (SMILES): CNC(=O)c1[nH]c2cc(C)ccc2c1Sc1cc(Cl)cc(Cl)c1
- IC50 (Vaccinia virus [1]): ≥ 100 µM

Structure (SMILES): CCc1ccc2c(Sc3cc(Cl)cc(Cl)c3)c(C(=O)O)[nH]c2c1
- IC50 (Vaccinia virus [1]): 9 µM

Structure (SMILES): Cc1ccc2c(Sc3cc(Cl)cc(Cl)c3)c(C(=O)O)[nH]c2c1
- CC50 (BSC-1 [2]): 75 µM
- Ratio CC50/IC50 [3]: 11
- IC50 (Vaccinia virus [1]): 7 µM

Structure (SMILES): O=C(O)c1[nH]c2cc(Br)ccc2c1Sc1ccc(Cl)cc1
- IC50 (Vaccinia virus [1]): 51 µM

Structure (SMILES): O=C(O)c1[nH]c2cc(Cl)ccc2c1Sc1ccc(Cl)cc1
- IC50 (Vaccinia virus [1]): 47 µM

Structure (SMILES): Cc1cccc2[nH]c(C(=O)O)c(Sc3cc(Cl)c(Cl)cc3Cl)c12
- IC50 (Vaccinia virus [1]): 18 µM

Structure (SMILES): COC(=O)c1[nH]c2ccc(C)cc2c1Sc1ccc(Cl)cc1
- IC50 (Vaccinia virus [1]): ≥ 100 µM

Structure (SMILES): Cc1ccc2c(Sc3cccc(F)c3)c(C(=O)O)[nH]c2c1
- IC50 (Vaccinia virus [1]): 69 µM

Structure (SMILES): COC(=O)c1[nH]c2cccc(C)c2c1Sc1ccc(Cl)cc1
- IC50 (Vaccinia virus [1]): 21 µM

Structure (SMILES): Cc1ccc2c(Sc3ccc(C(F)(F)F)cc3[N+](=O)[O-])c(C(=O)O)[nH]c2c1
- IC50 (Vaccinia virus [1]): ≥ 100 µM

Structure (SMILES): Cc1ccc2c(Sc3cc(Cl)cc(Cl)c3)c(CCC(N)=O)[nH]c2c1
- CC50 (BSC-1 [2]): 16 µM
- inhibition (BSC-1 [4]): Active
- Ratio CC50/IC50 [3]: 374
- inhibition (BSC-1 [5]): Active
- Activity (Vaccinia virus [6]): Active
- Activity (Vaccinia virus [7]): Active
- inhibition (BSC-1 [8]): Active
- IC50 (Vaccinia virus [1]): 0.042 µM
- inhibition (BSC-1 [9]): Dose-dependent effect

Structure (SMILES): Cc1ccc2c(Sc3cc(Cl)c(Cl)cc3Cl)c(C(=O)O)[nH]c2c1
- IC50 (Vaccinia virus [1]): 25 µM

Structure (SMILES): Cc1ccc2c(c1)c(Sc1ccc(Cl)cc1)c(C(=O)O)n2C
- IC50 (Vaccinia virus [1]): ≥ 100 µM

Structure (SMILES): Cc1ccc2c(Sc3ccc(C(=O)O)cc3)c(C(=O)O)[nH]c2c1
- IC50 (Vaccinia virus [1]): ≥ 100 µM

Structure (SMILES): Cc1cccc2c(Sc3ccc(Cl)cc3)c(C(=O)O)[nH]c12
- IC50 (Vaccinia virus [1]): 74 µM

Structure (SMILES): Cc1cccc2[nH]c(C(=O)O)c(Sc3ccc([N+](=O)[O-])cc3)c12
- IC50 (Vaccinia virus [1]): ≥ 100 µM

Structure (SMILES): Cc1ccc2c(Sc3ccc(Cl)cc3)c(C(=O)O)[nH]c2c1
- IC50 (Vaccinia virus [1]): 82 µM

Structure (SMILES): COC(=O)c1[nH]c2cc(C)ccc2c1Sc1cc(Cl)cc(Cl)c1
- IC50 (Vaccinia virus [1]): ≥ 100 µM

Structure (SMILES): Cc1cccc2[nH]c(C(=O)O)c(Sc3ccc(Cl)cc3)c12
- IC50 (Vaccinia virus [1]): 86 µM

Structure (SMILES): Cc1ccc(Sc2c(C(=O)O)[nH]c3cccc(C)c23)cc1
- IC50 (Vaccinia virus [1]): ≥ 100 µM

Structure (SMILES): Cc1ccc2c(Sc3cc(Cl)cc(Cl)c3)c(CCCC(N)=O)[nH]c2c1
- CC50 at 20 h [10]: ≥ 100 µM
- IC50 (Vaccinia virus [1]): 0.208 µM

Structure (SMILES): Cc1ccc(C)c2c(Sc3ccc(Cl)cc3)c(C(=O)O)[nH]c12
- IC50 (Vaccinia virus [1]): 50 µM

Structure (SMILES): CCCCCCNC(=O)CCc1[nH]c2cc(C)ccc2c1Sc1cc(Cl)cc(Cl)c1
- CC50 (BSC-1 [2]): 27 µM
- IC50 (Vaccinia virus [1]): ≥ 100 µM

Structure (SMILES): Cc1ccc2c(Sc3ccc(Cl)cc3Cl)c(C(=O)O)[nH]c2c1
- IC50 (Vaccinia virus [1]): 37 µM

Structure (SMILES): Cc1ccc2c(Sc3ccccc3)c(C(=O)O)[nH]c2c1
- IC50 (Vaccinia virus [1]): ≥ 100 µM

Structure (SMILES): Cc1cccc2[nH]c(C(=O)Oc3ccccc3)c(Sc3ccc(Cl)cc3)c12
- IC50 (Vaccinia virus [1]): ≥ 100 µM

Structure (SMILES): Cc1ccc2[nH]c(C(=O)O)c(Sc3ccc(Cl)cc3)c2c1
- IC50 (Vaccinia virus [1]): 46 µM

Structure (SMILES): Cc1ccc2[nH]c(C(=O)OC(C)C)c(Sc3ccc(Cl)cc3)c2c1
- IC50 (Vaccinia virus [1]): ≥ 100 µM

Structure (SMILES): COc1ccc(Sc2c(C(=O)O)[nH]c3cc(C)ccc23)cc1
- IC50 (Vaccinia virus [1]): ≥ 100 µM

Structure (SMILES): COC(=O)c1c(Sc2ccc(Cl)cc2)c2cc(C)ccc2n1C
- IC50 (Vaccinia virus [1]): ≥ 100 µM

Structure (SMILES): CCn1c(C(=O)O)c(Sc2ccc(Cl)cc2)c2cc(C)ccc21
- IC50 (Vaccinia virus [1]): 86 µM

Structure (SMILES): Nc1ccn(C[C@@H](CO)OCP(=O)(O)O)c(=O)n1
- inhibition (BSC-1 [11]): Active

Structure (SMILES): Cc1cccc2c(Sc3ccc(Cl)c(Cl)c3)c(C(=O)O)[nH]c12
- IC50 (Vaccinia virus [1]): 35 µM

Structure (SMILES): COC(=O)c1[nH]c2cc(C)ccc2c1Sc1ccccc1
- IC50 (Vaccinia virus [1]): 10 µM

Structure (SMILES): COc1cccc2[nH]c(C(=O)O)c(Sc3ccc(Cl)cc3)c12
- IC50 (Vaccinia virus [1]): ≥ 100 µM

Structure (SMILES): Cc1ccc2c(Sc3cc(Cl)cc(Cl)c3)c(CCC(=O)O)[nH]c2c1
- CC50 (BSC-1 [2]): 36 µM
- Ratio CC50/IC50 [3]: 152
- IC50 (Vaccinia virus [1]): 0.244 µM

Structure (SMILES): Cc1ccc2[nH]c(C(=O)OCc3ccccc3)c(Sc3ccc(Cl)cc3)c2c1
- IC50 (Vaccinia virus [1]): ≥ 100 µM

— ChEMBL document CHEMBL2321819, “Design of potent poxvirus inhibitors of the heterodimeric processivity factor required for viral replication” (J Med Chem, 2013)
